{
  "source": "ChEMBL document CHEMBL1123589",
  "about": "“Phenylpiperazine-based radiopharmaceuticals for brain imaging. 3. Synthesis and evaluation of radioiodinated 1-alkyl-4-phenylpiperazines” (J Med Chem, 1987)",
  "conditions_in_all_cases": "in vivo",
  "key": {"Rattus norvegicus [1]": {"system": "Rattus norvegicus", "assay": "The biodistribution of the [125I]-labeled compound in rats after intravenous injection was evaluated in kidney at 1.00 hrs; value ranges from 0.35-0.42 (ID.kg/g)", "type": "ADME, organism-based", "outline": "(§1)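 Male Sprague-Dawley rats (250–300 g), under ether anesthesia, given 10–15 μCi of the NCA ¹²⁵I-labeled agent iv in 0.1 mL saline. Groups of N = 3 were killed at 0.25, 1 or 4 h. Blood and tissues were removed, weighed and counted in a γ-well scintillation counter. Values are mean % ID·kg/g (range).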"}, "Rattus norvegicus [2]": {"system": "Rattus norvegicus", "assay": "The biodistribution of the [125I]-labeled compound in rats after intravenous injection was evaluated in heart at 0.25 hrs (ID.kg/g)", "type": "ADME, organism-based", "outline": "(§2)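 Male Sprague-Dawley rats (250–300 g) under ether anesthesia were given an iv injection of no-carrier-added 125I-labelled agent (10–15 μCi in 0.1 mL saline). The agent was iodinated with chloramine-T in acetate buffer and purified by C-18 HPLC. Groups of N = 3 were killed at 0.25, 1 and 4 h. Blood and tissues were weighed and γ-counted. Values are % ID·kg/g, mean (range).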"}, "Rattus norvegicus [3]": {"system": "Rattus norvegicus", "assay": "The biodistribution of the [125I]-labeled compound in rats after intravenous injection was evaluated in blood at 0.25 hrs (ID.kg/g)", "type": "ADME, organism-based", "outline": "as §2"}, "Rattus norvegicus [4]": {"system": "Rattus norvegicus", "assay": "The biodistribution of the [125I]-labeled compound in rats after intravenous injection was evaluated in adrenal at 0.25 hrs; value ranges from 0.84-0.91 (ID.kg/g)", "type": "ADME, organism-based", "outline": "as §2"}, "Rattus norvegicus [5]": {"system": "Rattus norvegicus", "assay": "The biodistribution of the [125I]-labeled compound in rats after intravenous injection was evaluated in muscle at 4.00 hrs (ID.kg/g)", "type": "ADME, organism-based, Muscle tissue", "outline": "(§3)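 Male Sprague-Dawley rats (250–300 g) under ether anesthesia given iv 0.1 mL saline containing 10–15 μCi of NCA ¹²⁵I-labeled agent (chloramine-T iodination, HPLC-purified). Groups of 3 killed at 0.25, 1 and 4 h. Blood and tissues excised, weighed and γ-counted. Values are mean (range) of % injected dose × body mass (kg) per gram of tissue.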"}, "Rattus norvegicus [6]": {"system": "Rattus norvegicus", "assay": "The biodistribution of the [125I]-labeled compound in rats after intravenous injection was evaluated in blood at 1.00 hrs (ID.kg/g)", "type": "ADME, organism-based", "outline": "as §2"}, "Rattus norvegicus [7]": {"system": "Rattus norvegicus", "assay": "The biodistribution of the [125I]-labeled compound in rats after intravenous injection was evaluated in kidney at 4.00 hrs; value ranges from. 28-0.30(ID.kg/g)", "type": "ADME, organism-based", "outline": "as §1"}, "Rattus norvegicus [8]": {"system": "Rattus norvegicus", "assay": "The biodistribution of the [125I]-labeled compound in rats after intravenous injection was evaluated in liver at 1.00 hr 0.46-0.90 (ID.kg/g)", "type": "ADME, organism-based", "outline": "as §1"}, "Rattus norvegicus [9]": {"system": "Rattus norvegicus", "assay": "The biodistribution of the [125I]-labeled compound in rats after intravenous injection was evaluated in kidney at 0.25 hr; value ranges from 0.35-0.39 (ID.kg/g)", "type": "ADME, organism-based", "outline": "as §1"}, "Rattus norvegicus [10]": {"system": "Rattus norvegicus", "assay": "The biodistribution of the [125I]-labeled compound in rats after intravenous injection was evaluated in lung at 4.00 hrs; value ranges from 0.53-0.59 (ID.kg/g)", "type": "ADME, organism-based", "outline": "as §3"}, "Rattus norvegicus [11]": {"system": "Rattus norvegicus", "assay": "The biodistribution of the [125I]-labeled compound in rats after intravenous injection was evaluated in adrenal at 4.00 hrs; value ranges from 1.09-1.22 (ID.kg/g)", "type": "ADME, organism-based", "outline": "as §2"}, "Rattus norvegicus [12]": {"system": "Rattus norvegicus", "assay": "The biodistribution of the [125I]-labeled compound in rats after intravenous injection was evaluated in thyroid at 4.00 hrs; value ranges from 2.64-2.80 (ID.kg/g)", "type": "ADME, organism-based, Thyroid gland", "outline": "as §3"}, "Rattus norvegicus [13]": {"system": "Rattus norvegicus", "assay": "The biodistribution of the [125I]-labeled compound in rats after intravenous injection was evaluated in brain at 4.00 hrs (ID.kg/g)", "type": "ADME, organism-based", "outline": "as §2"}, "Rattus norvegicus [14]": {"system": "Rattus norvegicus", "assay": "The biodistribution of the [125I]-labeled compound in rats after intravenous injection was evaluated in lung at 0.25 hrs; value ranges from 1.0-1.14 (ID.kg/g)", "type": "ADME, organism-based", "outline": "as §1"}, "Rattus norvegicus [15]": {"system": "Rattus norvegicus", "assay": "The biodistribution of the [125I]-labeled compound in rats after intravenous injection was evaluated in brain at 0.25 hrs; value ranges from 0.10-0.16 (ID.kg/g)", "type": "ADME, organism-based", "outline": "as §2"}, "Rattus norvegicus [16]": {"system": "Rattus norvegicus", "assay": "The biodistribution of the [125I]-labeled compound in rats after intravenous injection was evaluated in adrenal at 1.00 hrs; value ranges from 0.78-1.46 (ID.kg/g)", "type": "ADME, organism-based", "outline": "as §2"}, "Rattus norvegicus [17]": {"system": "Rattus norvegicus", "assay": "The biodistribution of the [125I]-labeled compound in rats after intravenous injection was evaluated in fat at 1.00 hrs (ID.kg/g)", "type": "ADME, organism-based, Adipose tissue", "outline": "as §2"}, "Rattus norvegicus [18]": {"system": "Rattus norvegicus", "assay": "The biodistribution of the [125I]-labeled compound in rats after intravenous injection was evaluated in fat at 4.00 hrs; value ranges from 0.02-0.04 (ID.kg/g)", "type": "ADME, organism-based, Adipose tissue", "outline": "as §2"}, "Rattus norvegicus [19]": {"system": "Rattus norvegicus", "assay": "The biodistribution of the [125I]-labeled compound in rats after intravenous injection was evaluated in heart at 1.00 hrs; value ranges from 0.14-0.18 (ID.kg/g)", "type": "ADME, organism-based", "outline": "as §1"}, "Rattus norvegicus [20]": {"system": "Rattus norvegicus", "assay": "The biodistribution of the [125I]-labeled compound in rats after intravenous injection was evaluated in lung at 1.00 hrs; value ranges from 0.65-0.85 (ID.kg/g)", "type": "ADME, organism-based", "outline": "as §1"}, "Rattus norvegicus [21]": {"system": "Rattus norvegicus", "assay": "The biodistribution of the [125I]-labeled compound in rats after intravenous injection was evaluated in muscle at 0.25 hrs (ID.kg/g)", "type": "ADME, organism-based, Muscle tissue", "outline": "as §3"}, "Rattus norvegicus [22]": {"system": "Rattus norvegicus", "assay": "The biodistribution of the [125I]-labeled compound in rats after intravenous injection was evaluated in thyroid at 1.00 hrs; value ranges from 1.41-1.72 (ID.kg/g)", "type": "ADME, organism-based, Thyroid gland", "outline": "as §3"}, "Rattus norvegicus [23]": {"system": "Rattus norvegicus", "assay": "The biodistribution of the [125I]-labeled compound in rats after intravenous injection was evaluated in heart at 4.00 hrs; value ranges from 0.11-0.13 (ID.kg/g)", "type": "ADME, organism-based", "outline": "as §1"}, "Rattus norvegicus [24]": {"system": "Rattus norvegicus", "assay": "The biodistribution of the [125I]-labeled compound in rats after intravenous injection was evaluated in liver at 0.25 hr; value ranges from; value ranges from 0.45-0.60 (ID.kg/g)", "type": "ADME, organism-based", "outline": "as §1"}, "Rattus norvegicus [25]": {"system": "Rattus norvegicus", "assay": "The biodistribution of the [125I]-labeled compound in rats after intravenous injection was evaluated in fat at 0.25 hr (ID. kg/g)", "type": "ADME, organism-based, Adipose tissue", "outline": "as §2"}, "Rattus norvegicus [26]": {"system": "Rattus norvegicus", "assay": "The biodistribution of the [125I]-labeled compound in rats after intravenous injection was evaluated in liver at 4.00 hrs (ID.kg/g)", "type": "ADME, organism-based", "outline": "as §1"}, "Rattus norvegicus [27]": {"system": "Rattus norvegicus", "assay": "The biodistribution of the [125I]-labeled compound in rats after intravenous injection was evaluated in muscle at 1.00 hrs (ID.kg/g)", "type": "ADME, organism-based, Muscle tissue", "outline": "as §3"}, "Rattus norvegicus [28]": {"system": "Rattus norvegicus", "assay": "The biodistribution of the [125I]-labeled compound in rats after intravenous injection was evaluated in thyroid at 0.25 hrs; value ranges from 1.44-2.04 (ID.kg/g)", "type": "ADME, organism-based, Thyroid gland", "outline": "as §3"}, "Rattus norvegicus [29]": {"system": "Rattus norvegicus", "assay": "The biodistribution of the [125I]-labeled compound in rats after intravenous injection was evaluated in brain at 1.00 hrs; value ranges from 0.08-0.10 (ID.kg/g)", "type": "ADME, organism-based", "outline": "as §2"}, "Rattus norvegicus [30]": {"system": "Rattus norvegicus", "assay": "The biodistribution of the [125I]-labeled compound in rats after intravenous injection was evaluated in blood at 4.00 hrs (ID.kg/g)", "type": "ADME, organism-based", "outline": "as §2"}},
  "data": [
    {"molecule": "CCCCCCN1CCN(c2ccc(I)cc2)CC1", "values": [
      {"measurement": "Biodistribution", "setting": "Rattus norvegicus [1]", "value": 0.42, "unit": "%"},
      {"measurement": "Biodistribution", "setting": "Rattus norvegicus [2]", "value": 0.24, "unit": "%"},
      {"measurement": "Biodistribution", "setting": "Rattus norvegicus [3]", "value": 0.01, "unit": "% ID·kg/g"},
      {"measurement": "Biodistribution", "setting": "Rattus norvegicus [4]", "value": 0.91, "unit": "%"},
      {"measurement": "Biodistribution", "setting": "Rattus norvegicus [5]", "value": 0.02, "unit": "%ID·kg/g"},
      {"measurement": "Biodistribution", "setting": "Rattus norvegicus [6]", "value": 0.01, "unit": "% ID·kg/g"},
      {"measurement": "Biodistribution", "setting": "Rattus norvegicus [7]", "value": 0.3, "unit": "%"},
      {"measurement": "Biodistribution", "setting": "Rattus norvegicus [8]", "value": 0.9, "unit": "%"},
      {"measurement": "Biodistribution", "setting": "Rattus norvegicus [9]", "value": 0.39, "unit": "%"},
      {"measurement": "Biodistribution", "setting": "Rattus norvegicus [10]", "value": 0.59, "unit": "%"},
      {"measurement": "Biodistribution", "setting": "Rattus norvegicus [11]", "value": 1.22, "unit": "%"},
      {"measurement": "Biodistribution", "setting": "Rattus norvegicus [12]", "value": 2.8, "unit": "%"},
      {"measurement": "Biodistribution", "setting": "Rattus norvegicus [13]", "value": 0.09, "unit": "%"},
      {"measurement": "Biodistribution", "setting": "Rattus norvegicus [14]", "value": 1.14, "unit": "%"},
      {"measurement": "Biodistribution", "setting": "Rattus norvegicus [15]", "value": 0.16, "unit": "%"},
      {"measurement": "Biodistribution", "setting": "Rattus norvegicus [16]", "value": 1.46, "unit": "%"},
      {"measurement": "Biodistribution", "setting": "Rattus norvegicus [17]", "value": 0.02, "unit": "% ID·kg/g"},
      {"measurement": "Biodistribution", "setting": "Rattus norvegicus [18]", "value": 0.04, "unit": "%"},
      {"measurement": "Biodistribution", "setting": "Rattus norvegicus [19]", "value": 0.18, "unit": "%"},
      {"measurement": "Biodistribution", "setting": "Rattus norvegicus [20]", "value": 0.85, "unit": "%"},
      {"measurement": "Biodistribution", "setting": "Rattus norvegicus [21]", "value": 0.03, "unit": "% ID·kg/g"},
      {"measurement": "Biodistribution", "setting": "Rattus norvegicus [22]", "value": 1.72, "unit": "%"},
      {"measurement": "Biodistribution", "setting": "Rattus norvegicus [23]", "value": 0.13, "unit": "%"},
      {"measurement": "Biodistribution", "setting": "Rattus norvegicus [24]", "value": 0.6, "unit": "%"},
      {"measurement": "Biodistribution", "setting": "Rattus norvegicus [25]", "value": 0.01, "unit": "% ID·kg/g"},
      {"measurement": "Biodistribution", "setting": "Rattus norvegicus [26]", "value": 0.78, "unit": "%"},
      {"measurement": "Biodistribution", "setting": "Rattus norvegicus [27]", "value": 0.02, "unit": "%ID·kg/g"},
      {"measurement": "Biodistribution", "setting": "Rattus norvegicus [28]", "value": 2.04, "unit": "%"},
      {"measurement": "Biodistribution", "setting": "Rattus norvegicus [29]", "value": 0.1, "unit": "%"},
      {"measurement": "Biodistribution", "setting": "Rattus norvegicus [30]", "value": 0.01, "unit": "% ID·kg/g"}
    ]}
  ]
}
